The values that follow come from ChEMBL document CHEMBL4152376, “Optimization of 8-Hydroxyquinolines as Inhibitors of Catechol O-Methyltransferase” (J Med Chem, 2018).

For series [1], the target named is T1, Catechol O-methyltransferase (Homo sapiens, UniProt P21964).
T1 sequence (P21964 whole entry): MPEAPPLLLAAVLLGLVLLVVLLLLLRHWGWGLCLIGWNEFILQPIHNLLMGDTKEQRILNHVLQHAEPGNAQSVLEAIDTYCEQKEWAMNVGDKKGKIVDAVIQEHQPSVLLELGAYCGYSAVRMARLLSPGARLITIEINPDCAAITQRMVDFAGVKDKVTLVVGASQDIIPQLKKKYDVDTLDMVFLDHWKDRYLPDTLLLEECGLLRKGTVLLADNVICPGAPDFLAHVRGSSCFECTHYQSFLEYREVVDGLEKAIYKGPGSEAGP
In words: Inhibition of c-terminal hexa-His tagged human MB-COMT expressed in HEK293 cell membrane homogenate using norepinephrine as substrate after 1 hr in presence of SAM by MTase glo methyltransferase assay. The procedure, abridged: (§1)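 Membrane homogenate of HEK293 cells expressing C-terminal His6 MB-COMT (human about 7 ng, rat about 4 ng per well, protein by Bradford […]). 20 µM SAM and 7 µM norepinephrine in 50 mM Tris, 5–10 mM MgCl2, 2.5 mM DTT, pH 6.9, final DMSO 1.5%. 1 h at 37 °C, then MTase-Glo luminescence. […] 4-parameter IC50 fit; triplicate points, three experiments.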

A short description of series [2]: Clearance in rat hepatocytes assessed as per million cells. As to conditions: read-out: CLH. In kind it is ADME, cell-based, Hepatocyte.
Series [3] deals with T1, Catechol O-methyltransferase. In words: Inhibition of c-terminal hexa-His tagged human S-COMT expressed in HEK293-6E cell membrane homogenate using 7,8-dihydroxy-4-methylcoumarin as substrate after 1 hr in presence of SAM by MTase glo methyltransferase assay. The method, boiled down: (§2)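 His6-tagged S-COMT (human or rat), expressed in 293-6E cells and purified by Ni-NTA and size exclusion, 1 ng per well. 20 µM SAM and 10 µM 7,8-dihydroxy-4-methylcoumarin in pH 6.9 Tris/MgCl2/DTT buffer, 1.5% DMSO. 1 h at 37 °C, then MTase-Glo luminescence read against a SAH standard curve. […] 4-parameter IC50; triplicate wells, three runs.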

For series [4], the target named is T2, Catechol O-methyltransferase (Rattus norvegicus, UniProt P22734).
T2 sequence (P22734 whole entry): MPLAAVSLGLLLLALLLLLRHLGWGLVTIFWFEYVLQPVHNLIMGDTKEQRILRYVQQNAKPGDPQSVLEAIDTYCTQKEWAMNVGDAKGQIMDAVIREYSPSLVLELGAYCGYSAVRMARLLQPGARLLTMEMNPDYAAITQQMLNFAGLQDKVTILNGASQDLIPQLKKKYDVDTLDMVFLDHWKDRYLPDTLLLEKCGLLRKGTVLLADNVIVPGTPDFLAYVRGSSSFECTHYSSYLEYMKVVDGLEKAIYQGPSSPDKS
Briefly: Inhibition of c-terminal hexa-His tagged rat MB-COMT expressed in HEK293 cell membrane homogenate using norepinephrine as substrate after 1 hr in presence of SAM by MTase glo methyltransferase assay. The method, boiled down:
as §1

Series [5] addresses T2, Catechol O-methyltransferase. In words: Inhibition of c-terminal hexa-His tagged rat S-COMT expressed in HEK293-6E cell membrane homogenate using 7,8-dihydroxy-4-methylcoumarin as substrate after 1 hr in presence of SAM by MTase glo methyltransferase assay. The method, boiled down:
as §2

In series [6] the test system is Rattus norvegicus. Briefly: Oral bioavailability in rat at 3/10 mg/kg. In kind it is ADME, organism-based. Particulars: in vivo. The method, boiled down:
(§3)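 Rat pharmacokinetics after a 1 mpk iv dose (n=3) and a 3 or 10 mpk oral dose (n=3).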

The nature of series [7]: Half life in rat at 1 mg/kg, iv or 3/10 mg/kg, po. It counts as ADME, organism-based. As to conditions: in vivo. The method, boiled down: as §3
For series [8], the system named is Rattus norvegicus. In words: Volume of distribution at steady state in rat at 1 mg/kg, iv or 3/10 mg/kg, po. In kind it is ADME, organism-based. As to conditions: in vivo. The procedure, abridged:
as §3

Series [9] in a line: Efflux ratio of permeability in MDCK cells. In kind it is ADME, cell-based, Canis lupus familiaris. As to conditions: dog. The method, boiled down: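 Efflux ratio taken as […] transport across P-glycoprotein-expressing MDCK cells.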
Series [10] in a line: Drug uptake in brain of C57BL/6J mouse at 10 mg/kg, ip measured at 1 hr post dose. As to conditions: C57BL/6J, brain, read-out: Drug uptake. In kind it is ADME, organism-based. The procedure, abridged: (§4)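 Male C57BL/6J mice (8 weeks), single ip injection of 10 mg/kg suspended in 0.1% Tween80/0.1% antifoam/1% methylcellulose at 10 mL/kg. Two mice per timepoint; at 1 h, plasma separated at 4 °C and brain homogenized in 4 volumes PBS pH 7.4. Total brain and plasma levels measured.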

A short description of series [11]: Plasma concentration C57BL/6J mouse at 10 mg/kg, ip measured at 1 hr post dose. It counts as ADME, organism-based. The procedure, abridged:
as §4

Series [12] in a line: Apparent permeability of the compound in MDCK cells. In kind it is ADME, cell-based, Canis lupus familiaris. As to conditions: dog.
A short description of series [13]: Unbound plasma concentration in Sprague-Dawley rat 10 mg/kg, po after 4 hrs by ES-UPLC analysis. It counts as ADME, organism-based. Particulars: in vivo. The procedure, abridged:
(§5)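 Sprague Dawley rats given 10 mg/kg po; CSF, plasma and brain collected at 4 h. Drug measured in CSF; free plasma and brain levels computed from total levels using plasma protein and brain tissue binding fractions. Free CSF derived from CSF binding by equilibrium dialysis with pooled rat CSF. Ratios taken from these values.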

Series [14] in a line: Unbound drug level in brain of Sprague-Dawley rat at 10 mg/kg, po after 4 hrs by ES-UPLC analysis. It counts as ADME, organism-based. As to conditions: in vivo. The procedure, abridged: as §5
The nature of series [15]: Drug level in CSF of Sprague-Dawley rat at 10 mg/kg, po after 4 hrs by ES-UPLC analysis. In kind it is ADME, organism-based, Cerebrospinal fluid. As to conditions: read-out: Drug uptake. The procedure, abridged:
as §5

The nature of series [16]: Ratio of drug level in CSF of Sprague-Dawley rat to unbound plasma concentration in Sprague-Dawley rat at 10 mg/kg, po after 4 hrs by ES-UPLC analysis. It counts as ADME, organism-based. Particulars: in vivo. The method, boiled down:
as §5

A short description of series [17]: Ratio of drug level in CSF of Sprague-Dawley rat to unbound brain concentration in Sprague-Dawley rat at 10 mg/kg, po after 4 hrs by ES-UPLC analysis. In kind it is ADME, organism-based. Particulars: in vivo. The procedure, abridged:
as §5

A short description of series [18]: Ratio of unbound drug level in CSF of Sprague-Dawley rat to unbound plasma concentration in Sprague-Dawley rat at 10 mg/kg, po after 4 hrs by ES-UPLC analysis. It counts as ADME, organism-based. As to conditions: CSF and plasma. The method, boiled down:
as §5

Series [19] has as its system Rattus norvegicus. Briefly: In vivo inhibition of COMT in Sprague-Dawley rat assessed as HVA levels in CSF at 10 mg/kg, po measured at 4 hrs post dose by LC-MS analysis relative to control. It counts as functional. On the set-up: scale not given: the % may be the effect or the level left. The procedure, abridged: (§6)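 Male Sprague Dawley rats (176–200 g on arrival) dosed orally at 10 mg/kg in Tween80/antifoam/methylcellulose suspension, 10 mL/kg, vehicle group as control (n=5–10). At 4 h under isoflurane, CSF drawn from cisterna magna. HVA and DOPAC quantified by LC-MS against standards in 0.01 M perchloric acid/aCSF with d5 internal standards. Reported as % of vehicle.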

Series [20] relates to Rattus norvegicus. Briefly: In vivo inhibition of COMT in Sprague-Dawley rat assessed as DOPAC levels in CSF at 10 mg/kg, po measured at 4 hrs post dose by LC-MS analysis relative to control. In kind it is functional. The method, boiled down: as §6
The nature of series [21]: Protein binding in CSF of Sprague-Dawley rat at 2 uM by equilibrium dialysis. In kind it is ADME, tissue-based, Cerebrospinal fluid. Particulars: read-out: PB (converted). The procedure, abridged:
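Binding in pooled rat CSF measured by equilibrium dialysis at 2 µM test concentration.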

Series [22] can be described thus: Unbound plasma concentration in Sprague-Dawley rat 15 mg/kg, ip after 4 hrs by ES-UPLC analysis. It counts as ADME, organism-based. As to conditions: in vivo.
A short description of series [23]: Unbound drug level in brain of Sprague-Dawley rat at 15 mg/kg, ip after 4 hrs by ES-UPLC analysis. In kind it is ADME, organism-based. Particulars: in vivo, BLD = below limit of detection.
A short description of series [24]: Drug level in CSF of Sprague-Dawley rat at 15 mg/kg, ip after 4 hrs by ES-UPLC analysis. It counts as ADME, organism-based, Cerebrospinal fluid. Particulars: in vivo, BLD = below limit of detection.
Series [25] can be described thus: Fraction unbound in mouse plasma by equilibrium dialysis. In kind it is ADME, cell-free. The procedure, abridged: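 Percent free drug in mouse or rat plasma, measured by equilibrium dialysis.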
Series [26] can be described thus: Fraction unbound in rat brain by equilibrium dialysis. It counts as ADME, tissue-based. The method, boiled down: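 Percent free drug in rat brain tissue, measured by equilibrium dialysis.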
In general terms: Equilibrium dialysis compares concentrations on both sides of a semipermeable membrane.

Structures are written as SMILES.

Take `O=S(=O)(c1ccc(F)cc1)c1cc(F)c(O)c2ncccc12`: the IC50 (usually the concentration that gives 50% inhibition) in series [1] was 3.98 nM; in [3], 1580 nM; in series [4], below 1 nM; in series [5], above 10000 nM. The hepatocyte CLint in series [2] turned out to be 15 µL/min/1e6 cells. The F in the series on Rattus norvegicus [6] amounted to 100%. For the same compound, the half-life (in general, the time in which the quantity being followed falls by half) in [7] was 4.5 h. In the series on Rattus norvegicus [8], the Vdss came out at 3.5 L/kg. In addition, the efflux ratio – broadly, a quotient of directional permeabilities that is used to spot active efflux – in [9] worked out at 0.7. In addition, the concentration at 1 h in [10] is 527 ng/g; in series [11], 5720 ng/mL. In addition, the Papp (usually a coefficient for how fast a substance crosses the barrier) in series [12] was above 10 ×10⁻⁶ cm/s. Also, the “Cp(f)” value in series [13] is given as 48 nM. Moreover, the “Drug uptake(free)” value in [14] amounted to 7.7 nM. Further, in series [15], the concentration at 4 h came to 127 nM. The Ratio stood at 2.6 in series [16] and 16 in series [17]. Also, in series [18], the Kp uu at 4 h came out at 1.2. Also, the Activity with Rattus norvegicus [19] was 86%. Besides, the “CSF DOPAC level (% of vehicle)” value in the series with Rattus norvegicus [20] amounted to 173%. Moreover, the fraction unbound at 2 µM in series [21] is 0.47.
Consider `Cc1ccc(C(=O)c2cc(O)c(O)c([N+](=O)[O-])c2)cc1` [TOLCAPONE], for which the “Cp(f)” value in [22] was found to be 35 nM. The “Drug uptake(free)” value in series [23] is listed as “Bld”. Also, the Drug uptake entry in series [24] is listed as “Bld”.
With `O=S(=O)(c1ccc(O)c2ncccc12)N1CCCC1Cc1ccccc1` (stereo unspecified), the IC50 in [1] was 2 nM; in series [3], 2000 nM. Further, the hepatocyte CLint in series [2] was 228 µL/min/1e6 cells. The Fu in series [25] turned out to be 0.5. Also, the fraction unbound in series [26] was 0.5. In addition, the concentration at 1 h in series [10] was determined as 109 ng/g; in [11] it was 235 ng/mL.
